Converted amounts (≈) assume the structure as drawn.
Key:
Streptococcus pneumoniae = assay: In vitro antibacterial activity against Streptococcus pneumoniae A 9585; format: functional
[1] = Compound was evaluated in vivo in blood samples from the orbital sinus for its half life after 40 mg/kg of intramuscular administration in mice.; format: ADME, organism-based; parameters: dose 40 mg/kg, route intramuscular; conditions: mouse, im
Mus musculus [2] = assay: Compound was evaluated in vivo in urine sample collected over 24 hours for its concentration after 40 mg/kg intramuscular administration to mice; format: functional
Procedure, shortened: (§1)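 Mice were dosed at 40 mg/kg, either orally with a blunt needle and syringe or intramuscularly, with separate groups for each route. Blood was drawn from the orbital sinus at 5, 15, 30, 60, 120 and 180 min. Urine was pooled over 24 h. Drug levels were measured by agar disk diffusion microbioassay with Salmonella enteritidis A9531 as the assay organism.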

Enterobacter cloacae = assay: In vitro antibacterial activity against Enterobacter cloacae A 9656; format: functional
Proteus mirabilis = assay: In vitro antibacterial activity (minimum inhibitory concentration, MIC) against Proteus mirabilis A 9900; format: functional
in vivo [3] = conditions: mouse, po, 40 mg/kg
in vivo [4] = conditions: mouse, blood, po, 40 mg/kg
Staphylococcus aureus [5] = assay: In vitro antibacterial activity against Staphylococcus aureus A 24227; format: functional
Mus musculus [6] = assay: Compound was evaluated in vivo in urine sample collected over 24 hours for its concentration after 40 mg/kg peroral administration to mice; format: functional; conditions: route oral; procedure, shortened: as §1
Mus musculus [7] = assay: Compound was evaluated in vivo in blood samples from the orbital sinus for its concentration using Area under the time-concentration curve after 40 mg/kg intramuscular administration to mice; format: ADME, organism-based; parameters: dose 40 mg/kg, route intramuscular; conditions: im; procedure, shortened: as §1
Escherichia coli [8] = assay: In vitro antibacterial activity against Escherichia coli A 15119; format: functional
Bacteroides fragilis = assay: Compound was tested in vitro for its antibacterial activity (minimum inhibitory concentration) against Bacteroides fragilis A 22862.; format: functional; conditions: A22862
Morganella morganii = assay: In vitro antibacterial activity against Morganella morganii A 15153; format: functional
Klebsiella pneumoniae = assay: In vitro antibacterial activity against Klebsiella pneumoniae A 9664; format: functional
Pseudomonas aeruginosa [9] = assay: Compound was tested in vitro for its antibacterial activity (minimum inhibitory concentration, MIC) against Pseudomonas aeruginosa A 9843; format: functional
Serratia marcescens = assay: In vitro antibacterial activity (minimum inhibitory concentration) against Serratia marcescens A 20019.; format: functional
Enterococcus faecalis [10] = assay: In vitro antibacterial activity against Enterococcus faecalis A 9809; format: functional
Haemophilus influenzae = assay: In vitro antibacterial activity against Haemophilus influenzae A 21515; format: functional
[11] = Compound was evaluated in vivo in blood samples from the orbital sinus for its concentration after a intramuscular administration 40 mg/kg in mice; format: ADME, organism-based; parameters: dose 40 mg/kg, route intramuscular; conditions: mouse, im; procedure, shortened: as §1
Mus musculus [12] = organism: Mus musculus; conditions: in vivo, po, 40 mg/kg
Staphylococcus aureus [13] = assay: In vitro antibacterial activity (minimum inhibitory concentration, MIC) against Staphylococcus aureus A 9537.; format: functional
Staphylococcus aureus [14] = assay: Compound was tested for the dose to protect 50% of mice from lethal infection against Staphylococcus aureus A 9606 after peroral administration to OF1-strain of female Swiss mice.; format: functional; conditions: po, read-out: PD50
Procedure, shortened: (§2)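 Compounds dissolved in sterile water and given orally to female OF1 Swiss mice weighing 18-25 g, five mice per group.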

[15] = Compound was tested for the dose to protect 50% of mice from lethal infection against Streptococcus pneumoniae after peroral administration to OF1-strain of female Swiss mice.; format: functional; conditions: po, read-out: PD50; procedure, shortened: as §2
[16] = Compound was evaluated in vivo in blood samples from the orbital sinus for its concentration after an intramuscular administration of 40 mg/kg in mice; format: ADME, organism-based; parameters: dose 40 mg/kg, route intramuscular; conditions: mouse, im; procedure, shortened: as §1
Canis familiaris [17] = assay: Compound was evaluated in vivo in urine sample collected over 24 hours for its concentration after 25 mg/kg peroral administration to dogs.; conditions: route oral
Pseudomonas aeruginosa [18] = assay: Compound was tested for the dose to protect 50% of mice from lethal infection against Pseudomonas aeruginosa A9843 after peroral administration to OF1-strain of female Swiss mice.; format: functional; conditions: po, read-out: PD50; procedure, shortened: as §2
Escherichia coli [19] = assay: Compound was tested for the dose to protect 50% of mice from lethal infection against Escherichia coli A 15119 after peroral administration to OF1-strain of female Swiss mice.; format: functional; conditions: po, read-out: PD50; procedure, shortened: as §2
in vivo [20] = conditions: dog, po, 25 mg/kg
Canis familiaris [21] = organism: Canis familiaris; conditions: dog, in vivo, po, 25 mg/kg
in vivo [22] = conditions: dog, po, 25 mg/kg; remark: listed apart in the source
[23] = Compound was evaluated in vivo in blood samples from the orbital sinus for its concentration after an intramuscular administration of 40 mg/kg in mice.; format: ADME, organism-based; parameters: dose 40 mg/kg, route intramuscular; conditions: mouse, im; procedure, shortened: as §1
Mus musculus [24] = assay: Compound was evaluated in vivo in urine sample collected over 24 hours for its concentration after 40 mg/kg an intramuscular administration to mice; format: functional; procedure, shortened: as §1
[25] = Compound was evaluated in vivo in blood samples from the orbital sinus for its concentration after a peroral administration of 40 mg/kg in mice; format: ADME, organism-based; parameters: dose 40 mg/kg, route oral; conditions: mouse, po; procedure, shortened: as §1
Enterococcus faecalis [26] = assay: Compound was tested in vitro for its antibacterial activity (minimum inhibitory concentration) against Enterococcus faecalis A 9809 (gram positive).; format: functional

| SMILES | MIC (Streptococcus pneumoniae) [µg/mL] | half-life [1] [h] | MIC (Enterobacter cloacae) [µg/mL] | MIC (Proteus mirabilis) [µg/mL] | MIC (Staphylococcus aureus [5]) [µg/mL] | UR (Mus musculus [6]) [%] | AUC (Mus musculus [7]) [ng·h/mL] | MIC (Escherichia coli [8]) [µg/mL] | MIC (Bacteroides fragilis) [µg/mL] | MIC (Morganella morganii) [µg/mL] | MIC (Klebsiella pneumoniae) [µg/mL] | MIC (Pseudomonas aeruginosa [9]) [µg/mL] | MIC (Serratia marcescens) [µg/mL] | MIC (Enterococcus faecalis [10]) [µg/mL] | MIC (Haemophilus influenzae) [µg/mL] | AUC (Mus musculus [12]) [ng·h/mL] | MIC (Staphylococcus aureus [13]) [µg/mL] | ED50 (Staphylococcus aureus [14]) [mg/kg] | ED50 [15] [mg/kg] | ED50 (Pseudomonas aeruginosa [18]) [mg/kg] | other results |
| --- | --- | --- | --- | --- | --- | --- | --- | --- | --- | --- | --- | --- | --- | --- | --- | --- | --- | --- | --- | --- | --- |
| CN1CCN(c2c(F)cc3c(=O)c(C(=O)O)cn(CCF)c3c2F)CC1 [FLEROXACIN] | 2 (≈ 5.42 µM) | 1.02 | 0.13 (≈ 0.352 µM) | 0.06 (≈ 0.162 µM) | 0.25 (≈ 0.677 µM) | 51 | 32000 | 0.03 (≈ 0.0812 µM) | 1 (≈ 2.71 µM) | 0.03 (≈ 0.0812 µM) | 0.13 (≈ 0.352 µM) | 2 (≈ 5.42 µM) | 0.13 (≈ 0.352 µM) | 8 (≈ 21.7 µM) | 0.13 (≈ 0.352 µM) | 23000 | 0.06 (≈ 0.162 µM) | – | – | – | UR (Mus musculus [2]): 64%; Cmax (in vivo [3]; blood): 12000 ng/mL; half-life (in vivo [4]): 0.967 h; Cmax [11]: 20000 ng/mL |
| O=C(O)c1cn(C2CC2)c2cc(N3CCNCC3)c(F)cc2c1=O [CIPROFLOXACIN] | 0.25 (≈ 0.754 µM) | – | – | 0.008 (≈ 0.0241 µM) | 0.13 (≈ 0.392 µM) | 30 | 21000 | – | 4 (≈ 12.1 µM) | – | 0.06 (≈ 0.181 µM) | – | 0.03 (≈ 0.0905 µM) | 0.5 (≈ 1.51 µM) | 0.03 (≈ 0.0905 µM) | 7000 | 0.06 (≈ 0.181 µM) | 31 | > 69 | 2.6 | Cmax [16]: 15000 ng/mL; UR (Canis familiaris [17]): 17%; UR (Mus musculus [2]): 46%; ED50 (Escherichia coli [19]): 0.4 mg/kg; Cmax (in vivo [3]; in vivo): 6000 ng/mL; Cmax (in vivo [20]): 3000 ng/mL |
| CC(C)(C)n1cc(C(=O)O)c(=O)c2cc(F)c(N3C[C@H]4C[C@@H]3CN4)nc21 | 0.13 (≈ 0.361 µM) | 1.58 | 0.016 (≈ 0.0444 µM) | 0.06 (≈ 0.166 µM) | 0.03 (≈ 0.0832 µM) | 34 | 25000 | 0.008 (≈ 0.0222 µM) | 4 (≈ 11.1 µM) | 0.06 (≈ 0.166 µM) | 0.016 (≈ 0.0444 µM) | 0.25 (≈ 0.694 µM) | 0.06 (≈ 0.166 µM) | 0.5 (≈ 1.39 µM) | 0.03 (≈ 0.0832 µM) | 14000 | 0.03 (≈ 0.0832 µM) | 1.6 | 29.7 | 4.7 | AUC (Canis familiaris [21]): 55000 ng·h/mL; Cmax [16]: 13000 ng/mL; UR (Canis familiaris [17]): 20%; UR (Mus musculus [2]): 39%; half-life (in vivo [22]): 4.5 h; ED50 (Escherichia coli [19]): 1.8 mg/kg; Cmax (in vivo [3]; blood): 10000 ng/mL; half-life (in vivo [4]): 1.6 h; Cmax (in vivo [20]): 5600 ng/mL; S: 80 µg/mL |
| CC(C)(CF)n1cc(C(=O)O)c(=O)c2cc(F)c(N3CC4C[C@@H]3CN4)nc21.Cl | 0.5 | – | 0.13 | 0.5 | 2 | – | 20000 | 0.06 | 8 | 0.25 | 0.25 | 0.5 | 0.25 | 2 | 0.13 | 7000 | 0.25 | 25 | 57.4 | 4.9 | Cmax [16]: 8000 ng/mL; ED50 (Escherichia coli [19]): 2.4 mg/kg; Cmax (in vivo [3]; blood): 4000 ng/mL; S: 200 µg/mL |
| CC(C)(C)n1cc(C(=O)O)c(=O)c2cc(F)c(N3CC[C@H](N)C3)cc21.CS(=O)(=O)O | 0.06 | 0.9 | 0.06 | 0.06 | 0.03 | 14 | 15000 | 0.016 | 8 | 0.13 | 0.5 | 0.25 | 0.13 | 0.13 | 0.008 | 5000 | 0.008 | 14.4 | > 25 | 10.2 | AUC (Canis familiaris [21]): 30000 ng·h/mL; UR (Canis familiaris [17]): 7.7%; half-life (in vivo [22]): 4 h; Cmax [23]: 6000 ng/mL; ED50 (Escherichia coli [19]): 9.5 mg/kg; half-life (in vivo [4]): 1.1 h; UR (Mus musculus [24]): 24%; Cmax [25]: 3000 ng/mL; Cmax (in vivo [20]): 2800 ng/mL; S: 250 µg/mL |
| CC(C)(CF)n1cc(C(=O)O)c(=O)c2cc(F)c(N3CC[C@H](N)C3)cc21.CS(=O)(=O)O | 0.06 | 1.82 | 0.004 | 0.004 | 0.016 | 4 | 14000 | 0.002 | 2 | 0.002 | 0.004 | 0.13 | 0.016 | 0.13 | 0.016 | 600 | 0.03 | 26.4 | > 50 | 23.7 | AUC (Canis familiaris [21]): 7300 ng·h/mL; UR (Canis familiaris [17]): 4.6%; UR (Mus musculus [2]): 27%; half-life (in vivo [22]): 7 h; Cmax (in vivo [3]; blood): 1000 ng/mL; Cmax (in vivo [20]): 600 ng/mL; Cmax [11]: 8000 ng/mL; S: 370 µg/mL |
| CC(C)(C)n1cc(C(=O)O)c(=O)c2cc(F)c(N3C[C@H]4CC3CN4)cc21 | – | – | 0.25 (≈ 0.696 µM) | 4 (≈ 11.1 µM) | – | – | – | 0.5 (≈ 1.39 µM) | – | 2 (≈ 5.56 µM) | 0.13 (≈ 0.362 µM) | 0.5 (≈ 1.39 µM) | 4 (≈ 11.1 µM) | – | – | – | 0.5 (≈ 1.39 µM) | – | – | – | MIC (Enterococcus faecalis [26]): 2 µg/mL (≈ 5.56 µM) |
